Hits are enriched below; roughly 2% of the tested compounds scored in any of these assays.
PG9 binder: small molecules binding HIV-1 gp120 antibody PG9. inhibition, % at 6.7 µM. TR-FRET gp120-PG9 antibody binding. AID 624416. 360,000 tested, 0.43% active; in the data active = inhibition above about 8.5%
Rev-erbA mod: modulates human Rev-erb alpha binding to DNA. P20393. 370,000 tested, 0.79% active. activity, % at 10 µM. Rev-erbα–FITC-DNA binding, fluorescence polarization, 90 min. AID 1259318;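 active = activity above about 14%, limit read from the data; passing the limit was not always enough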
NR2E3 ag-1: activates human NR2E3 receptor; 360,000 tested, 0.35% active; inhibition of corepressor binding, % at 3.98 µM; CHO-S Gal4-NCOR/VP16-NR2E3 two-hybrid, luciferase; AID 602229; Q9Y5X4;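 active = inhibition above the mean of all tested compounds plus 3 SD, cut at about 70% in these data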;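 also: higher means lower luciferase signal from less NR2E3 corepressor binding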
Target sequence (Q9Y5X4 whole entry, looked up, the tested form may be a part): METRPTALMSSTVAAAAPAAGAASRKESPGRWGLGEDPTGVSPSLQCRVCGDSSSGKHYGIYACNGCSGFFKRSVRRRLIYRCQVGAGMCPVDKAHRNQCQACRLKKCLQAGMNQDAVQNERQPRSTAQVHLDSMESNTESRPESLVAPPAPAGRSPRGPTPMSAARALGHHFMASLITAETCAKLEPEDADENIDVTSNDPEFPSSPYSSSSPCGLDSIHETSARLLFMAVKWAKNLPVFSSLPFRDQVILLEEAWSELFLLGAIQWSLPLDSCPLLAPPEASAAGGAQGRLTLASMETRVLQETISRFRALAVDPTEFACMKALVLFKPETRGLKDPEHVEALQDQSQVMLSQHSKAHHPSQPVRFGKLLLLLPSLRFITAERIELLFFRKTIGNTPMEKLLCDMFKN
Neddylation inh: blocks human cullin neddylation; P61081+Q13564; calls only at 25 µM; AID 651699; TR-FRET cullin neddylation, biochemical; 360,000 tested, 0.58% active; in the data active = inhibition above about 36%
NR2E3 ag-2: activates human photoreceptor nuclear receptor NR2E3 | Q9Y5X4 | GST-NR2E3/biotin-RetCOR TR-FRET, 1536-well | inhibition of corepressor binding, % at 4.78 µM | 320,000 tested, 0.12% active | AID 2300;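 active = percent inhibition above the cutoff of mean plus 3 SD of all tested compounds, set per screening campaign, cut at about 20% in these data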
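Assay system: NR2E3–RetCOR corepressor complex. Quantity: 1.35 nM GST-NR2E3. Buffer or medium: pH 7.5 Tris-based buffer. Reagent: biotinylated RetCOR corepressor at 7 nM final. Schedule: 5 h at 4 °C. Detection: TR-FRET, emission read at 617 and 671 nm. Replicates: one well per compound, singlicate testing.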
Large screens that a line does not name were inactive.

COc1ccc(/C=N/NC(=O)c2cc(-c3ccccc3OC)nc3ccccc23)cc1COC(C)=O	Neddylation inh active
CN(C)c1ccc(/C=N/NC(=O)c2ccc3c(c2)OCCO3)cc1	Neddylation inh active
N#Cc1cccc(NC(=O)OCCN2C(=O)CCC23CCC(c2ccccc2)CC3)c1 (centres undefined)	none (no result: PG9 binder, NR2E3 ag-1, Neddylation inh, NR2E3 ag-2)
CC(=O)c1ccc(N2CCN(C(=S)Nc3ccccc3F)CC2)cc1	none
CCOC(=O)C1=C(C)NC(C)=C(C(=O)OCC)C1C(=O)OCC(=O)NCc1ccc(F)cc1	Neddylation inh active (not shown: NR2E3 ag-2)
CC(CCC(C)C(C)(C)C)[C@@H]1CC[C@H]2C3C[C@H](OS(O)(=S)=S)[C@H]4C[C@H](OS(O)(=S)=S)[C@@H](OS(O)(=S)=S)C[C@]4(C)[C@H]3CC[C@]12C (some centres undefined) (tested in a mixture with another compound)	NR2E3 ag-1 75 (no result: PG9 binder, Rev-erbA mod, NR2E3 ag-2)
O=C(COc1ccc([N+](=O)[O-])cc1)N(Cc1ccccc1)Cc1ccccc1	none
COc1ccccc1/C=C/c1nc(S(=O)(=O)c2ccccc2)c(NCCN(C)C)o1	Neddylation inh active
CCOC(=O)c1ccc(Nc2ncnc3ccccc23)cc1	none (not shown: Neddylation inh)
CN1CCN(c2ccccc2NC(=O)c2ccc(-c3ccc(Cl)c(Cl)c3)o2)CC1	Neddylation inh active
Cc1cccc(-n2ncc3c(NCCCN4CCCC4=O)ncnc32)c1	Neddylation inh active (no result: Rev-erbA mod)
Cn1c2ccccc2c2cc(/C=C(\NC(=O)c3ccccc3)C(=O)O)ccc21	none
Cc1cc(C2=CC(=O)C[C@H](c3ccc(F)cc3)C2)ccc1F	none (no result: NR2E3 ag-2)
Cc1cc(Br)cn2c(Cc3cccc(F)c3)c(-c3ccc(Cl)cc3)nc12	none (no result: NR2E3 ag-2)
COc1ccc(/C=C/c2nc(S(=O)(=O)c3ccccc3)c(NCCCN(C)C)o2)cc1OC	none
Cc1cccc(C(=O)OCC(=O)N2CCN(C(=O)c3ccco3)CC2)c1O	none (no result: NR2E3 ag-2)
Oc1ccc(Nc2nc3ccccc3nc2Nc2ccc(O)cc2)cc1	NR2E3 ag-1 95 (no result: PG9 binder, Rev-erbA mod)
CN(C)c1ccc(C(=O)c2ccccc2C(=O)O)c(O)c1	none
Fc1ccc(Nc2nc(NCc3ccco3)c3ccccc3n2)cc1	Neddylation inh active
CNC(=O)NC(=O)C(C)OC(=O)c1c2c(nc3ccccc13)/C(=C/c1cccs1)CC2 (centres undefined)	Neddylation inh active
CC(C)(C)c1ccc(S(=O)(=O)NCC(=O)Nc2ccc(-c3nc4ccccc4s3)cc2)cc1	PG9 binder 8.9
CC(=O)Nc1ccc(S(=O)(=O)Nc2nc3ccccc3nc2Nc2cccc(O)c2)cc1	Neddylation inh active
COc1ccc(C(=O)Cn2cnc3ccccc3c2=O)cc1OC	none
O=C(O)c1cccc(S(=O)(=O)NCC(=O)N2CCN(c3ccccn3)CC2)c1	none (no result: PG9 binder, NR2E3 ag-1, Neddylation inh, NR2E3 ag-2)
COc1ccccc1N1C(=O)c2cccc3c(C(=O)O)ccc(c23)C1=O	none
CCN1CCc2c(sc(NC(=O)c3ccc4ccccc4c3)c2C(N)=O)C1	Neddylation inh active
O=C1c2cccc3c(N4CCCCC4)ccc(c23)C(=O)N1c1ccccn1	none
Nc1nc(Nc2ccccc2)nc(NCc2ccco2)c1[N+](=O)[O-]	none
COc1cc(/C=C(\CCC(=O)O)c2nc3ccccc3s2)ccc1OCC(=O)Nc1c(Cl)cccc1Cl	Neddylation inh active (no result: NR2E3 ag-2)
CC1Cc2cc(/C(O)=C3/C(=O)C(=O)N(CCN4CCOCC4)C3c3cccc(Cl)c3)ccc2O1 (centres undefined)	PG9 binder 11
CCOC(=O)Cn1cc(CN2C(C(=O)OC)CN(Cc3ccc(Cl)cc3)CCS2(=O)=O)nn1 (centres undefined)	none (no result: PG9 binder, NR2E3 ag-1, Neddylation inh, NR2E3 ag-2)
Cc1cc(C)n2nc(CC(=O)NNC(=O)COc3ccccc3)nc2n1	none
Cc1cc(C)n(-c2ccc(C(=O)N3CCN(S(=O)(=O)c4ccc(OC(F)(F)F)cc4)CC3)cc2)n1	none (no result: NR2E3 ag-2)
Cc1cccc(Oc2ccc(NC(=O)c3ccccc3C(=O)O)cc2)c1C	none
CCC(C)Nc1nc(-c2cccc(OC)c2O)nc2ccccc12 (centres undefined)	none
COc1ccc2[nH]c3c(C)c4ccncc4c(C)c3c2c1	Neddylation inh active
CC1CCc2sc(NC(=O)c3ccc(N4C(=O)CCC4=O)cc3)c(C(N)=O)c2C1 (centres undefined)	Neddylation inh active
CC(C)(O)[C@H]1Cc2cc3ccc(=O)oc3cc2O1	none (not shown: Neddylation inh)
Cc1ccnc(SCc2cc(=O)c(OC(=O)c3ccc([N+](=O)[O-])cc3)co2)n1	none (no result: PG9 binder, NR2E3 ag-1, Neddylation inh, NR2E3 ag-2)
O=C(O)c1cc(O)ccc1O	none (not shown: Neddylation inh, NR2E3 ag-2)
Cc1c(Cc2ccccc2)sc(/N=C/c2ccc3ccccc3c2)c1C(N)=O	none (no result: PG9 binder, Rev-erbA mod)
COc1ccc(C)cc1NC(=O)c1cnc2n(c1=O)CCS2	none
CC[C@H](C)C1OC(=O)[C@@H](C)[C@@H](CC)NC(=O)[C@H](C)N(C)C(=O)C(C)(C)C(=O)C(C)NC(=O)[C@H](Cc2ccc(OC)cc2)N(C)C(=O)[C@H](C(C)C)N(C)C(=O)CNC(=O)[C@H](CC(C)C)N(C)C(=O)CNC1=O (some centres undefined)	NR2E3 ag-1 81 (no result: PG9 binder, Rev-erbA mod, NR2E3 ag-2)
O=C(N/N=C/c1cc(Br)ccc1O)C(c1ccncc1)N1CCOCC1 (centres undefined)	Neddylation inh active
O=C(O)C1=CC(=C(c2ccc(O)c(C(=O)O)c2)c2ccc(O)c(C(=O)O)c2)C=CC1=O	NR2E3 ag-2 30 (no result: PG9 binder, Rev-erbA mod, NR2E3 ag-1, Neddylation inh)
Cc1cc(/C=N/NC(=O)c2cccc(N(C)C)c2)c(C)n1-c1cc(C(=O)O)cc(C(=O)O)c1	Neddylation inh active (no result: PG9 binder, NR2E3 ag-2)
CC1(C)Oc2cc3oc(=O)ccc3cc2C[C@@H]1O	Neddylation inh active (not shown: NR2E3 ag-2)
Cc1ccc(-c2nnc(SCC(=O)Nc3ccc(S(=O)(=O)N4CCCCCC4)cc3)o2)cc1	none
COc1cccc(CN2CCC(Oc3ccc(C(=O)N4CCCCC4)cc3)CC2)c1O	none
COC(=O)C1CN(Cc2cn(Cc3ccc(C)cc3)nn2)CCS(=O)(=O)N1Cc1ccc(OC)cc1 (centres undefined)	none (no result: PG9 binder, NR2E3 ag-1, Neddylation inh, NR2E3 ag-2)
O=C(COCc1ccccc1)N1CCC(Oc2cccnc2)CC1	none (no result: PG9 binder, NR2E3 ag-1, Neddylation inh, NR2E3 ag-2)
O=C(O)c1cc2ccc3cccc4ccc(c1)c2c34	Neddylation inh active
CCOc1ccc(S(=O)(=O)Nc2cnc3ccccc3c2)cc1	NR2E3 ag-1 99
